Experimental data: ChEMBL document CHEMBL4689842, “EUbOPEN Chemogenomics Library wave 1” (2021)

System: U2OS
Experiment: Multiplex assay against U2OS
Format: toxicity, cell-based
Details: human
Outline: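 Tubulin, mitochondrial-mass and membrane-permeability phenotypes are per cents of healthy-nucleus cells. Cells were gated by CellPathfinder machine learning into Hoechst high-intensity objects or normal cells, normal cells into healthy, pyknosed or fragmented nuclei, and pyknosed cells into mitotic or apoptotic. Before that, live cells stained at seeding with Hoechst33342, BioTracker Green Microtubule Cytoskeleton Dye, MitoTracker Red and Annexin V Alexa Fluor 680 were imaged on a CQ1 microscope at 37°C and 5% CO2 after compound addition.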

[1] = 12 h, 1 µM, compound concentration 1 uM, replicate 1
[2] = 12 h, 1 µM, compound concentration 1 uM, replicate 2
[3] = 12 h, 10 µM, compound concentration 10 uM, replicate 1
[4] = 12 h, 10 µM, compound concentration 10 uM, replicate 2
[5] = 24 h, 1 µM, compound concentration 1 uM, replicate 1
[6] = 24 h, 1 µM, compound concentration 1 uM, replicate 2
[7] = 24 h, 10 µM, compound concentration 10 uM, replicate 1
[8] = 24 h, 10 µM, compound concentration 10 uM, replicate 2

Cn1nc(C(F)(F)F)cc1-c1cnc(N2CCc3cc(S(=O)(=O)Nc4c(F)cc(Cl)cc4F)cc(N4CCCC4=O)c32)nc1 [TP-020]
Population Apoptotic (%) [1]: 27%
Population Fragmented Nuclei (%) [1]: 4%
Population Healthy Nuclei (%) [1]: 88%
Population Hoechst High Intensity Objects (%) [1]: 4%
Population Membrane Permeable-Phenotype (%) [1]: 17%
Population Mitochondria Different-Phenotype (%) [1]: 18%
Population Mitotic Cells (%) [1]: 72%
Population Normal (%) [1]: 95%
Population Pyknosed Nuclei (%) [1]: 6%
Population Tubulin-Different-Phenotype (%) [1]: 10%
Total Cell Count [1]: 139
Population Apoptotic (%) [2]: 0%
Population Fragmented Nuclei (%) [2]: 14%
Population Healthy Nuclei (%) [2]: 79%
Population Hoechst High Intensity Objects (%) [2]: 15%
Population Membrane Permeable-Phenotype (%) [2]: 15%
Population Mitochondria Different-Phenotype (%) [2]: 15%
Population Mitotic Cells (%) [2]: 100%
Population Normal (%) [2]: 84%
Population Pyknosed Nuclei (%) [2]: 5%
Population Tubulin-Different-Phenotype (%) [2]: 15%
Total Cell Count [2]: 134
Population Apoptotic (%) [3]: 50%
Population Fragmented Nuclei (%) [3]: 3%
Population Healthy Nuclei (%) [3]: 93%
Population Hoechst High Intensity Objects (%) [3]: 4%
Population Membrane Permeable-Phenotype (%) [3]: 11%
Population Mitochondria Different-Phenotype (%) [3]: 23%
Population Mitotic Cells (%) [3]: 50%
Population Normal (%) [3]: 95%
Population Pyknosed Nuclei (%) [3]: 3%
Population Tubulin-Different-Phenotype (%) [3]: 22%
Total Cell Count [3]: 196
Population Apoptotic (%) [4]: 16%
Population Fragmented Nuclei (%) [4]: 8%
Population Healthy Nuclei (%) [4]: 81%
Population Hoechst High Intensity Objects (%) [4]: 5%
Population Membrane Permeable-Phenotype (%) [4]: 10%
Population Mitochondria Different-Phenotype (%) [4]: 31%
Population Mitotic Cells (%) [4]: 83%
Population Normal (%) [4]: 94%
Population Pyknosed Nuclei (%) [4]: 9%
Population Tubulin-Different-Phenotype (%) [4]: 26%
Total Cell Count [4]: 133
Population Apoptotic (%) [5]: 20%
Population Fragmented Nuclei (%) [5]: 2%
Population Healthy Nuclei (%) [5]: 90%
Population Hoechst High Intensity Objects (%) [5]: 2%
Population Membrane Permeable-Phenotype (%) [5]: 12%
Population Mitochondria Different-Phenotype (%) [5]: 10%
Population Mitotic Cells (%) [5]: 80%
Population Normal (%) [5]: 97%
Population Pyknosed Nuclei (%) [5]: 7%
Population Tubulin-Different-Phenotype (%) [5]: 16%
Total Cell Count [5]: 196
Population Apoptotic (%) [6]: 42%
Population Fragmented Nuclei (%) [6]: 12%
Population Healthy Nuclei (%) [6]: 81%
Population Hoechst High Intensity Objects (%) [6]: 5%
Population Membrane Permeable-Phenotype (%) [6]: 13%
Population Mitochondria Different-Phenotype (%) [6]: 23%
Population Mitotic Cells (%) [6]: 57%
Population Normal (%) [6]: 94%
Population Pyknosed Nuclei (%) [6]: 5%
Population Tubulin-Different-Phenotype (%) [6]: 11%
Total Cell Count [6]: 163
Population Apoptotic (%) [7]: 9%
Population Fragmented Nuclei (%) [7]: 3%
Population Healthy Nuclei (%) [7]: 91%
Population Hoechst High Intensity Objects (%) [7]: 1%
Population Membrane Permeable-Phenotype (%) [7]: 6%
Population Mitochondria Different-Phenotype (%) [7]: 19%
Population Mitotic Cells (%) [7]: 90%
Population Normal (%) [7]: 98%
Population Tubulin-Different-Phenotype (%) [7]: 29%
Total Cell Count [7]: 268
Population Apoptotic (%) [8]: 50%
Population Fragmented Nuclei (%) [8]: 6%
Population Healthy Nuclei (%) [8]: 88%
Population Hoechst High Intensity Objects (%) [8]: 7%
Population Membrane Permeable-Phenotype (%) [8]: 9%
Population Mitochondria Different-Phenotype (%) [8]: 45%
Population Mitotic Cells (%) [8]: 50%
Population Normal (%) [8]: 92%
Population Pyknosed Nuclei (%) [8]: 5%
Population Tubulin-Different-Phenotype (%) [8]: 25%
Total Cell Count [8]: 175
